This note sets out measurements from ChEMBL document CHEMBL4354845, “Discovery and Structure-Activity Relationships of Nociceptin Receptor Partial Agonists That Afford Symptom Ablation in Parkinson's Disease Models” (J Med Chem, 2020).

Active and inactive are the calls of the source. No cut-off for these calls is given here. A value given as a limit tells only on which side of the number the result lay.

A short description of data set [1]: Cmax in Sprague-Dawley rat plasma at 3 mg/kg, sc measured upto 8 hrs by LC-MS/MS analysis. The data set is classed as ADME, organism-based. More on the design: dose 3 mg/kg, route subcutaneous. The method, boiled down:
(§1)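 Male Sprague-Dawley rats (250–300 g) given a single s.c. dose of 3 mg/kg (2 mL/kg) as a 1.5 mg/ml solution in 5% dimethylacetamide/95% of 30% SBECD. Plasma (K2-EDTA) and brain collected at 0.5, 1, 2, 4 and 8 h. Brain homogenised 1:4 w/v in water. Terfenadine internal standard, positive-ion ESI LC-MS/MS. Noncompartmental analysis, linear trapezoidal AUC to 8 h. Brain values are total.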

The nature of data set [2]: Apparent permeability across apical to basolateral side in dog MDCK-MDR1 cells by HPLC-MS/MS analysis. The format is ADME, cell-based, Canis lupus familiaris. The method, boiled down: (§2)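 MDR1-MDCK monolayers, bidirectional permeability (A→B and B→A), compound quantified by HPLC/MS/MS and expressed as Papp (10^-6 cm/s). Efflux ratio B–A/A–B. High BBB permeability taken as Papp A–B >3.0 with efflux ratio <3; efflux ratio >3 counted as high efflux.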

A short description of data set [3]: Stability in human liver microsomes assessed as half life at 1 uM incubated for 60 mins by LC-MS/MS analysis. The format is ADME, Microsome. The method, boiled down: (§3)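 Compound at 1 µM incubated at 37°C with liver microsomes in 100 mM potassium phosphate pH 7.4 and 5 mM MgCl2. Reaction started with 1 mM NADPH, sampled at 30, 45 and 60 min and quenched with acetonitrile/0.1% formic acid. Parent loss measured by LC-MS against t=0 with propranolol internal standard. Half-life from single-phase exponential fit, in duplicate.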
(Microsomes from liver hold many membrane-bound enzymes, among them those of drug oxidation.)

The nature of data set [4]: Apparent permeability across apical to basolateral side in human Caco2 cells by HPLC-MS/MS analysis. The format is ADME, cell-based. To be noted: Caco-2. The method, boiled down: (§4)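 Caco-2 monolayers, two-way permeability (apical→basolateral and basolateral→apical), compound monitored by HPLC/MS/MS and reported as Papp (10^-6 cm/s). Papp >1.0x10^-6 cm/s with efflux ratio <3 classed as high permeability/no efflux.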
On the technique in general: Caco-2 monolayers are a common model of the intestinal barrier.

Data set [5] relates to Rattus norvegicus. As to the kind of experiment: Anti-parkinson's disease activity in Sprague-Dawley rat model of L-DOPA-induced dyskinesia at 0.01 to 1 mg/kg, ip administered for 3 days. The format is functional, organism-based.
A short description of data set [6]: Half life in Sprague-Dawley rat plasma at 3 mg/kg, sc measured upto 8 hrs by LC-MS/MS analysis. The format is ADME, organism-based. The method, boiled down:
as §1

The subject of data set [7] is Rattus norvegicus. As to the kind of experiment: Anti-parkinson's disease activity in Sprague-Dawley rat model of L-DOPA-induced dyskinesia at 0.1 to 3 mg/kg, ip administered for 3 days. The data set is classed as functional, organism-based.
The nature of data set [8]: Tmax in Sprague-Dawley rat brain at 3 mg/kg, sc measured upto 8 hrs by LC-MS/MS analysis. The format is ADME, organism-based. The method, boiled down: as §1
For data set [9], the system named is Rattus norvegicus. As to the kind of experiment: Anti-parkinson's disease activity in 6-OHDA-induced hemi-lesioned Sprague-Dawley rat model of Parkinson's disease assessed as increase in stepping activity at 0.1 to 3 mg/kg, ip administered for 3 days and measured after 90 mins of compound administration by drag test. The data set is classed as functional, organism-based. The method, boiled down:
(§5)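 Rats received unilateral 6-OHDA (8 µg freebase) into the medial forebrain bundle and were enrolled if they made >7 ipsilateral turns/min after D-amphetamine 5 mg/kg i.p. They were trained to reproducible performance, then given acute i.p. doses or vehicle (saline + 5% Tween 80, 1% DMSO) with 3-day washouts. Contralateral paw scored at 20 and 90 min in bar and drag tests. Rotarod started at 5 rpm, rising 5 rpm/180 s, expressed as % of control. Analysis by two-way ANOVA with Bonferroni.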

A short description of data set [10]: Tmax in Sprague-Dawley rat plasma at 3 mg/kg, sc measured upto 8 hrs by LC-MS/MS analysis. The data set is classed as ADME, organism-based. The method, boiled down: as §1
Data set [11] is described as follows: Apparent permeability across basolateral to apical side in human Caco2 cells by HPLC-MS/MS analysis. The format is ADME, cell-based. To be noted: Caco-2. The method, boiled down:
as §4

Data set [12] is described as follows: AUClast in Sprague-Dawley rat plasma at 3 mg/kg, sc measured upto 8 hrs by LC-MS/MS analysis. The data set is classed as ADME, organism-based. More on the design: dose 3 mg/kg, time < 8 hr, route subcutaneous. The method, boiled down: as §1
Data set [13] deals with Rattus norvegicus. As to the kind of experiment: Anti-parkinson's disease activity in 6-OHDA-induced hemi-lesioned Sprague-Dawley rat model of Parkinson's disease assessed as reduction in immobility time at 0.1 to 3 mg/kg, ip administered for 3 days and measured after 20 mins of compound administration by bar test. Details: scale not given: the % may be the effect or the level left. The data set is classed as functional. The method, boiled down: as §5

Data set [14] in a line: Apparent permeability across basolateral to apical side in dog MDCK-MDR1 cells by HPLC-MS/MS analysis. The format is ADME, cell-based, Canis lupus familiaris. The method, boiled down:
as §2

The subject of data set [15] is Rattus norvegicus. The experiment in a line: Anti-parkinson's disease activity in 6-OHDA-induced hemi-lesioned Sprague-Dawley rat model of Parkinson's disease assessed as increase in time spent on rotarod at 0.1 to 3 mg/kg, ip administered for 3 days and measured after 20 mins of compound administration by rotarod test. The format is functional. The method, boiled down:
as §5
Background: The rotarod test checks motor coordination on a turning rod.

Data set [16] in a line: Stability in rat liver microsomes assessed as half life at 1 uM incubated for 60 mins by LC-MS/MS analysis. The data set is classed as ADME, Microsome. The method, boiled down: as §3
The nature of data set [17]: Cmax in Sprague-Dawley rat brain at 3 mg/kg, sc measured upto 8 hrs by LC-MS/MS analysis. The data set is classed as ADME, organism-based. Details: dose 3 mg/kg, route subcutaneous. The method, boiled down: as §1
Data set [18] is described as follows: Half life in Sprague-Dawley rat brain at 3 mg/kg, sc measured upto 8 hrs by LC-MS/MS analysis. The data set is classed as ADME, organism-based. The method, boiled down:
as §1

The nature of data set [19]: AUClast in Sprague-Dawley rat brain at 3 mg/kg, sc measured upto 8 hrs by LC-MS/MS analysis. The data set is classed as ADME, organism-based. Details: time < 8 hr, dose 3 mg/kg, route subcutaneous. The method, boiled down: as §1
The subject of data set [20] is Rattus norvegicus. The experiment in a line: Anti-parkinson's disease activity in 6-OHDA-induced hemi-lesioned Sprague-Dawley rat model of Parkinson's disease assessed as reduction in immobility time at 0.01 to 1 mg/kg, ip administered for 3 days and measured after 20 mins of compound administration by bar test. The format is functional, organism-based. The method, boiled down: as §5

Data set [21] concerns Rattus norvegicus. As to the kind of experiment: Anti-parkinson's disease activity in 6-OHDA-induced hemi-lesioned Sprague-Dawley rat model of Parkinson's disease assessed as increase in stepping activity at 0.01 to 1 mg/kg, ip administered for 3 days and measured after 90 mins of compound administration by drag test. The data set is classed as functional, organism-based. The method, boiled down: as §5

The subject of data set [22] is Rattus norvegicus. As to the kind of experiment: Anti-parkinson's disease activity in 6-OHDA-induced hemi-lesioned Sprague-Dawley rat model of Parkinson's disease assessed as increase in time spent on rotarod at 0.01 to 1 mg/kg, ip administered for 3 days and measured after 20 mins of compound administration by rotarod test. The data set is classed as functional, organism-based. The method, boiled down:
as §5

The nature of data set [23]: Stability in mouse liver microsomes assessed as half life at 1 uM incubated for 60 mins by LC-MS/MS analysis. The data set is classed as ADME, Microsome. The method, boiled down: as §3

Regarding `CC(C)[C@H]1CC[C@@H](N2CCC(n3ccc4ccccc43)CC2)CC1`, the Cmax (as a rule, the highest concentration seen after dosing) is 626 nM in [1] and 4170 nM in data set [17]. The Papp A→B (as a rule, the apparent permeability from the apical to the basolateral side of a cell layer) was found to be 28.8 ×10⁻⁶ cm/s in data set [2] and 24 ×10⁻⁶ cm/s in data set [4]. Also, the half-life (in general, how long it takes for the measured level to halve) at 1 µM amounted to 0.0883 h in data set [3] and 0.0967 h in data set [16]. The outcome in data set [5] and in data set [7] was inactive. Also, the half-life was 2.19 h in data set [6] and 2.43 h in [18]. The Tmax (usually the time at which the peak concentration occurs) was 0.5 h in data set [8] and 1 h in [10]. Also, in [9], the outcome was Active. The Papp B→A (usually the apparent permeability from the basolateral to the apical side of a cell layer) in [11] is 19.1 ×10⁻⁶ cm/s; in data set [14], 15.2 ×10⁻⁶ cm/s. In addition, the AUC(0-t) (commonly exposure summed from dosing to a finite time, without extrapolation to infinity) at 8 h was 1.96 µM·h in data set [12] and 10.1 µM·h in data set [19]. For the same compound, the Activity in data set [13] is listed as 25%; in data set [15], 20%.

`CC(C)[C@H]1CC[C@@H](N2CCC(n3cc(CN)c4ccccc43)CC2)CC1`: the figures for the Cmax in data set [1] and in data set [17] were 529 nM and 956 nM, respectively. The Papp A→B in data set [2] is 0.34 ×10⁻⁶ cm/s; in [4] it was 4.64 ×10⁻⁶ cm/s. The half-life at 1 µM in data set [3] and in [16] was above 1 h each time. Also, the result in data set [5] and in [7] was inactive. Moreover, the half-life in [6] was 2.61 h; in data set [18], 10.8 h. For the same compound, the Tmax is 4 h in data set [8] and 0.5 h in data set [10]. Moreover, the Papp B→A in data set [11] is 4.92 ×10⁻⁶ cm/s; in data set [14] it was 14.4 ×10⁻⁶ cm/s. Further, the AUC(0-t) at 8 h in data set [12] was 1 µM·h; in [19], 6.13 µM·h. In addition, the result in [20], in data set [21] and in data set [22] was Active.

Take `CC(C)[C@H]1CC[C@@H](N2CCC(n3cc(CCN)c4ccccc43)CC2)CC1.Cl.Cl`: the Papp A→B worked out at 0.6 ×10⁻⁶ cm/s in data set [2] and 4.36 ×10⁻⁶ cm/s in data set [4]. Also, the Papp B→A came out at 6.49 ×10⁻⁶ cm/s in data set [11] and 22.1 ×10⁻⁶ cm/s in [14]. For the same compound, the half-life at 1 µM in data set [23] is above 1 h.

As to `CC(C)[C@H]1CC[C@@H](N2CCC(N3CCc4ccccc43)CC2)CC1`, the Cmax in [1] was determined as 456 nM; in data set [17], 3070 nM. Also, the Papp A→B is 26.8 ×10⁻⁶ cm/s in [2] and 30 ×10⁻⁶ cm/s in data set [4]. Also, the outcome in data set [5] and in [7] was inactive. Also, the half-life in data set [6] is 2.13 h; in data set [18] it was 2.71 h. Also, the Tmax in data set [8] and in [10] was 0.5 h in each case. Moreover, the Papp B→A in data set [11] turned out to be 25 ×10⁻⁶ cm/s; in [14], 33.8 ×10⁻⁶ cm/s. For the same compound, the area under the curve AUC(0-t) at 8 h in [12] stood at 1.25 µM·h; in [19] it was 6.7 µM·h. Besides, in [23], the half-life at 1 µM is 0.0467 h. Also, the outcome in data set [20], in data set [21] and in data set [22] was Active.
